Test results taken from ChEMBL document CHEMBL2163259, “ADME-guided design and synthesis of aryloxanyl pyrazolone derivatives to block mutant superoxide dismutase 1 (SOD1) cytotoxicity and protein aggregation: potential application for the treatment of amyotrophic lateral sclerosis” (J Med Chem, 2012).
Activity calls are given as the source filed them. The calls are words filed in the database; no cut-off is given here.

Tests used:
Rattus norvegicus [1] = organism: Rattus norvegicus; test: Inhibition of rat thyroid hormone receptor at 10 uM by radioligand displacement assay
Procedure, shortened: (§1)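 Single concentration of 10 μM, tested in duplicate as part of a contracted panel of 68 in vitro enzyme and receptor assays. The panel covers common adverse CNS, cardiovascular, pulmonary and genotoxic targets.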

[2] = biological target: Beta-1 adrenergic receptor (Homo sapiens) (UniProt P08588); test: Inhibition of human beta1 adrenergic receptor at 10 uM by radioligand displacement assay
Procedure, shortened: (§2)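 LeadProfilingScreen panel of 68 in vitro enzyme and receptor assays. Compound tested at 10 μM in duplicate.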

[3] = biological target: Neuropeptide Y receptor type 1 (Homo sapiens) (UniProt P25929); test: Inhibition of human Neuropeptide Y Y1 receptor at 10 uM by radioligand displacement assay; procedure, shortened: as §2
[4] = biological target: Kappa-type opioid receptor (Homo sapiens) (UniProt P41145); test: Inhibition of human kappa-type opioid receptor at 10 uM by radioligand displacement assay; procedure, shortened: as §1
[5] = biological target: Endothelin receptor type B (Homo sapiens) (UniProt P24530); test: Inhibition of human endothelin ETB at 10 uM by radioligand displacement assay; procedure, shortened: as §1
[6] = system: Superoxide dismutase [Cu-Zn] (Homo sapiens), P00441 [G94A]; test: Inhibition of SOD1 G93A mutant aggregation-induced cytotoxicity in human HEK293 cells by cytotoxicity protection assay; format: cell-based
[7] = biological target: Alpha-1D adrenergic receptor (Homo sapiens) (UniProt P25100); test: Inhibition of human adrenergic alpha1D receptor at 10 uM by radioligand displacement assay; procedure, shortened: as §2
Homo sapiens [8] = organism: Homo sapiens; test: Inhibition of human dopamine D4.2 receptor at 10 uM by radioligand displacement assay; procedure, shortened: as §1
[9] = biological target: L-type calcium channel, benzothiazepine site (Rattus norvegicus, UniProt P22002+P27732+Q02485); test: Inhibition of rat calcium channel L-type, benzothiazepine site at 10 uM by radioligand displacement assay; procedure, shortened: as §1
Rattus norvegicus [10] = organism: Rattus norvegicus; test: Inhibition of rat GABAA receptor muscimol site at 10 uM by radioligand displacement assay; procedure, shortened: as §1
[11] = biological target: Cysteinyl leukotriene receptor 1 (Homo sapiens) (UniProt Q9Y271); test: Inhibition of human cysteinyl CysLT1 receptor at 10 uM by radioligand displacement assay; procedure, shortened: as §2
[12] = Plasma concentration in B6SJL mouse at 300 mg/kg after 3 hrs by mass spectrometry; format: ADME, organism-based; design: dose 300 mg/kg
Procedure, shortened: (§3)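 B6SJL mice were given a single 300 mg/kg intraperitoneal bolus. Blood and brain were collected at 0, 1, 3, 6, 12 and 24 h, flash-frozen in liquid nitrogen and stored at -80 °C. Samples were analyzed by mass spectrometry with ESI ionization in MRM mode.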

Rattus norvegicus [13] = organism: Rattus norvegicus; test: Inhibition of rat GABA transporter at 10 uM by radioligand displacement assay; procedure, shortened: as §1
Cytochrome P450 1A2 = Cytochrome P450 1A2 (Homo sapiens, UniProt P05177); test: Inhibition of CYP1A2; format: ADME
Procedure, shortened: (§4)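 Reversible inhibition of CYP isozymes in human liver microsomes, each isozyme with a single probe substrate. CYP3A4 tested with both testosterone and midazolam. IC50 determined.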

[14] = biological target: Gamma-aminobutyric acid type B receptor subunit 1 (Homo sapiens) (UniProt Q9UBS5); test: Inhibition of human GABAB1A receptor at 10 uM by radioligand displacement assay; procedure, shortened: as §2
[15] = biological target: T1, Glutamate NMDA receptor (Rattus norvegicus) (UniProt P35439+Q00959+Q00960+Q00961+Q62645+Q8VHN2+Q9R1M7); test: Inhibition of rat NMDA receptor glutamate and glycine binding site at 10 uM by radioligand displacement assay; format: protein-complex assay; procedure, shortened: as §1
[16] = biological target: Muscarinic acetylcholine receptor M2 (Homo sapiens) (UniProt P08172); test: Inhibition of human muscarinic M2 receptor at 10 uM by radioligand displacement assay; procedure, shortened: as §1
[17] = biological target: L-type calcium channel, dihydropyridine site (Rattus norvegicus, UniProt P22002+P27732+Q02485); test: Inhibition of rat calcium channel L-type, dihydropyridine site at 10 uM by radioligand displacement assay; procedure, shortened: as §1
Rattus norvegicus [18] = organism: Rattus norvegicus; test: Inhibition of rat N-type calcium channel at 10 uM by radioligand displacement assay; procedure, shortened: as §1
[19] = biological target: Prostaglandin E2 receptor EP4 subtype (Homo sapiens) (UniProt P35408); test: Inhibition of human prostanoid receptor EP4 at 10 uM by radioligand displacement assay; procedure, shortened: as §1
[20] = biological target: Alpha-1A adrenergic receptor (Rattus norvegicus) (UniProt P43140); test: Inhibition of rat adrenergic alpha1A receptor at 10 uM by radioligand displacement assay; procedure, shortened: as §1
[21] = biological target: Adenosine receptor A2a (Homo sapiens) (UniProt P29274); test: Inhibition of human adenosine A2 receptor at 10 uM by radioligand displacement assay; procedure, shortened: as §2
[22] = biological target: Alpha-1B adrenergic receptor (Rattus norvegicus) (UniProt P15823); test: Inhibition of rat adrenergic alpha1B receptor at 10 uM by radioligand displacement assay; procedure, shortened: as §1
[23] = Plasma concentration in B6SJL mouse at 300 mg/kg after 12 hrs by mass spectrometry; format: ADME, organism-based; design: dose 300 mg/kg; procedure, shortened: as §3
[24] = biological target: Histamine H1 receptor (Homo sapiens) (UniProt P35367); test: Inhibition of human histamine H1 receptor at 10 uM by radioligand displacement assay; procedure, shortened: as §1
[25] = Half life in mouse microsomes at 5 uM incubated for 1 hr at 37 degC in presence of NADPH; format: ADME, Microsome; conditions: 1 h, 5 µM
hERG = hERG (Homo sapiens, UniProt Q12809); test: Inhibition of human ERG at 10 uM by radioligand displacement assay; procedure, shortened: as §2
[26] = biological target: T1, Glutamate NMDA receptor (Rattus norvegicus); test: Inhibition of rat NMDA receptor glutamate binding site at 10 uM by radioligand displacement assay; format: protein-complex assay; procedure, shortened: as §1
[27] = Plasma concentration in B6SJL mouse at 300 mg/kg after 6 hrs by mass spectrometry; format: ADME, organism-based; design: dose 300 mg/kg
Procedure, shortened: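 Single 300 mg/kg bolus i.p. injection in B6SJL mice; blood and brain collected at 0, 1, 3, 6, 12 and 24 h, flash frozen in liquid nitrogen and stored at -80 °C. Samples analysed by mass spectrometry with ESI ionization in MRM mode.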

[28] = system: Superoxide dismutase [Cu-Zn] (Homo sapiens), P00441 [G94A]; test: Inhibition of SOD1 G93A mutant aggregation-induced cytotoxicity in human SH-SY5Y cells by cytotoxicity protection assay; format: cell-based
Plasma = test: Plasma protein binding in rat; format: ADME, cell-free
Cytochrome P450 2C19 = Cytochrome P450 2C19 (Homo sapiens, UniProt P33261); test: Inhibition of CYP2C19; format: ADME; procedure, shortened: as §4
Rattus norvegicus [29] = test: Dose normalised AUC in Sprague-Dawley rat at 1 mg/kg, po; format: ADME, organism-based; design: dose 1 mg/kg, route oral; conditions: in vivo
Procedure, shortened: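 Sprague-Dawley rats given a single 1 mg/kg bolus, intravenous or oral. Plasma PK parameters (AUC, dose-normalised AUC, half-life, clearance, Vss, Cmax, Tmax, oral bioavailability) derived from plasma levels.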

[30] = system: Superoxide dismutase [Cu-Zn] (Homo sapiens), P00441 [G94A]; test: Inhibition of SOD1 G93A mutant aggregation-induced cytotoxicity in human HeLa cells by cytotoxicity protection assay; format: cell-based
[31] = biological target: Neuropeptide Y receptor type 2 (Homo sapiens) (UniProt P49146); test: Inhibition of human Neuropeptide Y Y2 receptor at 10 uM by radioligand displacement assay
Procedure, shortened: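 Single concentration of 10 μM, tested in duplicate in a contract panel of 68 in vitro enzyme and receptor binding assays covering common adverse CNS, cardiovascular, pulmonary and genotoxic targets.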

Homo sapiens [32] = organism: Homo sapiens; test: Inhibition of human dopamine […] receptor at 10 uM by radioligand displacement assay; procedure, shortened: as §1
[33] = biological target: Substance-P receptor (Homo sapiens) (UniProt P25103); test: Inhibition of human tachykinin NK1 receptor at 10 uM by radioligand displacement assay; procedure, shortened: as §1

Sequence of Superoxide dismutase [Cu-Zn] (Homo sapiens), P00441 [G94A] (P00441 whole entry G94A): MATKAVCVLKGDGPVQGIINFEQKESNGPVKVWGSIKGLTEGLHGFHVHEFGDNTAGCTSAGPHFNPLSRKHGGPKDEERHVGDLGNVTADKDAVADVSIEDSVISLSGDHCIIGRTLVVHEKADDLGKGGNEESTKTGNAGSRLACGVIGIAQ
Sequence of Cytochrome P450 2C19 (P33261 whole entry): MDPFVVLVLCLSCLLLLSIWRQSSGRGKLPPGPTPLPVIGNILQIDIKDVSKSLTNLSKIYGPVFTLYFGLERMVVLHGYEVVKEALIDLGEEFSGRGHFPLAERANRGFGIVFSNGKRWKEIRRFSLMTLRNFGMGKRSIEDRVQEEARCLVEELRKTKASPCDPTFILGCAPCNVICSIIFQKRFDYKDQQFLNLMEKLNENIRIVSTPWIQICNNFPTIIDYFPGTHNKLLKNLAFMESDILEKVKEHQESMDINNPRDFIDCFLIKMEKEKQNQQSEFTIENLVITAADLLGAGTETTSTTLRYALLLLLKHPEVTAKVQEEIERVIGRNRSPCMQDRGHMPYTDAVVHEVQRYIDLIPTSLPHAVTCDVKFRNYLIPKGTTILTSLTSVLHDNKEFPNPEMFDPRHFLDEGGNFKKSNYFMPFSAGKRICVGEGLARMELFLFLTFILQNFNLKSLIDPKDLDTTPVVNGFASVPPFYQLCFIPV
Sequence of Kappa-type opioid receptor (Homo sapiens) (P41145 whole entry): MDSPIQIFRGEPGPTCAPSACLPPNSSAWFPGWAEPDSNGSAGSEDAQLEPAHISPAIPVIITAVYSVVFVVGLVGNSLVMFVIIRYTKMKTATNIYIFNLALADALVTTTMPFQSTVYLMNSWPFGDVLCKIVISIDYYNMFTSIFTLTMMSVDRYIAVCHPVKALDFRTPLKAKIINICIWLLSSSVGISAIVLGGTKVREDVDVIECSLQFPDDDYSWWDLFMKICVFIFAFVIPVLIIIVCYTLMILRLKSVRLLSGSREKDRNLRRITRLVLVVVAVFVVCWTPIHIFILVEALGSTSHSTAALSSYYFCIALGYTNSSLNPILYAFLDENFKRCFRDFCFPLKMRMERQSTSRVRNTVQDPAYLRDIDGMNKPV
Sequence of Alpha-1D adrenergic receptor (Homo sapiens) (P25100 whole entry): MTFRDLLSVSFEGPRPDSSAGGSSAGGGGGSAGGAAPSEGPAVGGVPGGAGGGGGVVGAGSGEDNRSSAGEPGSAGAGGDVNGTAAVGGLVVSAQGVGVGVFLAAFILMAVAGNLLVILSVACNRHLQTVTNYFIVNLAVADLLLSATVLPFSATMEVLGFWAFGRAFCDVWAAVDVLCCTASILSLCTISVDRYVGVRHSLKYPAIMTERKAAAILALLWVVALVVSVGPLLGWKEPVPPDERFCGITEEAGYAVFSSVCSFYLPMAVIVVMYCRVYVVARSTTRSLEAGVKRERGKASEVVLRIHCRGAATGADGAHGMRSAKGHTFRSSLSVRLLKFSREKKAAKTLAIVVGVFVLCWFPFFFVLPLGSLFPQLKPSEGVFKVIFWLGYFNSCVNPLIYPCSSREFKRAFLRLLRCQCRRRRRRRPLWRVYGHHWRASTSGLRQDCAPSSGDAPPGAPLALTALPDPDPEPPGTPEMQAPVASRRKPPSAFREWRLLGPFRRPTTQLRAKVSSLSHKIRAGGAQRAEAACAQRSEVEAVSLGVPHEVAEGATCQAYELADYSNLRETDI
Sequence of Cysteinyl leukotriene receptor 1 (Homo sapiens) (Q9Y271 whole entry): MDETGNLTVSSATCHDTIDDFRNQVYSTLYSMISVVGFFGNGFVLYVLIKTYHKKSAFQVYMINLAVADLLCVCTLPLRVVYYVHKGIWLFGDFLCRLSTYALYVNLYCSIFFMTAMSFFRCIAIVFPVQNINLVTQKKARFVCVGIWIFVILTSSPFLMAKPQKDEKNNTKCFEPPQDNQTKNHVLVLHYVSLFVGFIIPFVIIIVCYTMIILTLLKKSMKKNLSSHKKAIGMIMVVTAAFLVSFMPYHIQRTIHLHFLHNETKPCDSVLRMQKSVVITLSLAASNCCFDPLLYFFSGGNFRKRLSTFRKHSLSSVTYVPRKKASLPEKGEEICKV
Sequence of Cytochrome P450 1A2 (P05177 whole entry): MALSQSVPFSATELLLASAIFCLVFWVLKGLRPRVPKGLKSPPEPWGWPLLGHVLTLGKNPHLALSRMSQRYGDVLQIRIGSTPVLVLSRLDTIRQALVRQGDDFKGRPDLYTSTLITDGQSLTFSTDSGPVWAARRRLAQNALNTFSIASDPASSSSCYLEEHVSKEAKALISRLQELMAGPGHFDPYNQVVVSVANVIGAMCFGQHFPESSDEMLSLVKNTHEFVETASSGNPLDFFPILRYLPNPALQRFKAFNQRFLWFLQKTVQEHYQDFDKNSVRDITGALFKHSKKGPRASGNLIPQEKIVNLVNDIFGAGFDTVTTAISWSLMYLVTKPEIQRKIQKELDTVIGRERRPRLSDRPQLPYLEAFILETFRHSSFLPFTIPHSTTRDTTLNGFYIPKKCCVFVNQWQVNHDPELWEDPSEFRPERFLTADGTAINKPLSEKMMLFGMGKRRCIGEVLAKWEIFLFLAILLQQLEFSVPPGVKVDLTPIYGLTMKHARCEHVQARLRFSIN
Sequence of hERG (Q12809 whole entry): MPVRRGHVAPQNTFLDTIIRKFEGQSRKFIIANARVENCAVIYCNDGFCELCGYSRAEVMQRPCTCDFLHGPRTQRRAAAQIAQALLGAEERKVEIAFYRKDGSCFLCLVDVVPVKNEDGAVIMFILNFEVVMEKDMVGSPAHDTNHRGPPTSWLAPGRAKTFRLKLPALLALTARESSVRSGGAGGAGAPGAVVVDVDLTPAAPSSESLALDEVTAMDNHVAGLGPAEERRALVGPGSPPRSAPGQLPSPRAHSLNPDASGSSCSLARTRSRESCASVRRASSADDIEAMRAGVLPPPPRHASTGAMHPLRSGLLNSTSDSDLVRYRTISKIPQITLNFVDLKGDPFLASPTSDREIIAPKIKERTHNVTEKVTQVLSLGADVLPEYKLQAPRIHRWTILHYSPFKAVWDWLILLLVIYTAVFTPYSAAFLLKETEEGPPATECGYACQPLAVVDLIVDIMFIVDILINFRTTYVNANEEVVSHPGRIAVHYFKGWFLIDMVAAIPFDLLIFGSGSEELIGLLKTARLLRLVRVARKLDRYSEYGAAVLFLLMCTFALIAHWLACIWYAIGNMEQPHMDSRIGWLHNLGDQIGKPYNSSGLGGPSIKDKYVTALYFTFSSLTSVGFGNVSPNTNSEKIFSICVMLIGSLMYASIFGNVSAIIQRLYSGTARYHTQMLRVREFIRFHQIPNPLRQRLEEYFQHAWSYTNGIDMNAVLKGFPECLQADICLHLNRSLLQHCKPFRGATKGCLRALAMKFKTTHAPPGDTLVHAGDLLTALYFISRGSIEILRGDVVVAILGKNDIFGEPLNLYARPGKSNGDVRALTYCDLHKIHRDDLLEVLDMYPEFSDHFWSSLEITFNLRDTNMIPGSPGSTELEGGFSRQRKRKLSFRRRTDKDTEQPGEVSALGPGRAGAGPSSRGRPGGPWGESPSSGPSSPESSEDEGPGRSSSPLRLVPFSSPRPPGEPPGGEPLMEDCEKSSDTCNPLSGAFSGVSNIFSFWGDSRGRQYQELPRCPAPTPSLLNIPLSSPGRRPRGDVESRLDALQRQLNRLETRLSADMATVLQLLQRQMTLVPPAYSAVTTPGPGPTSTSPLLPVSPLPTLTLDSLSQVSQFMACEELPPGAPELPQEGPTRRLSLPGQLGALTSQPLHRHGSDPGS
Sequence of Muscarinic acetylcholine receptor M2 (Homo sapiens) (P08172 whole entry): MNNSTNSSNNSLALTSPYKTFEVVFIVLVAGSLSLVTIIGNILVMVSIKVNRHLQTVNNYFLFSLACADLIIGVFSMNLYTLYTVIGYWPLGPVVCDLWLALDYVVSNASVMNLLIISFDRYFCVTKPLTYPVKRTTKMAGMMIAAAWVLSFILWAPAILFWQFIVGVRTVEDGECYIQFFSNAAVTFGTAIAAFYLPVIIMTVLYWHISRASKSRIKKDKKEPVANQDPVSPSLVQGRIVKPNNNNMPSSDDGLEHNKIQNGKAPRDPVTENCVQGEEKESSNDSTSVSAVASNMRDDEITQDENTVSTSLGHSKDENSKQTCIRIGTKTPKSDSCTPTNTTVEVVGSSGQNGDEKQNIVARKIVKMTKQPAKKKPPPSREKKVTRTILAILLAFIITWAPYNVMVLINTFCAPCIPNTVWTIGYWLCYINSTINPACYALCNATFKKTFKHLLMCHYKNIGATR
Sequence of Prostaglandin E2 receptor EP4 subtype (Homo sapiens) (P35408 whole entry): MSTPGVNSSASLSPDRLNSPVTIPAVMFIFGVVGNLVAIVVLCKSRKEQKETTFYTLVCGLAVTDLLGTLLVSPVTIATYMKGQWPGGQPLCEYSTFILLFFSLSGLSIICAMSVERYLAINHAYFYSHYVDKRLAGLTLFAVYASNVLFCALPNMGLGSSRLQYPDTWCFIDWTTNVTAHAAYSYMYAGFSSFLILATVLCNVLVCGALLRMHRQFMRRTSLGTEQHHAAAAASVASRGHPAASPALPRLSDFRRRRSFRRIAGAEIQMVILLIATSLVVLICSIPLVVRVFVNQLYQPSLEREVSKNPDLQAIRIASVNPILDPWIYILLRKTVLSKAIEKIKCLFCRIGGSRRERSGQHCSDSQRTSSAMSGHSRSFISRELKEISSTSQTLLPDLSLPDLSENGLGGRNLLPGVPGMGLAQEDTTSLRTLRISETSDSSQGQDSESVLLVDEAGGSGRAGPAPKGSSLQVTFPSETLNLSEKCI
Sequence of Neuropeptide Y receptor type 2 (Homo sapiens) (P49146 whole entry): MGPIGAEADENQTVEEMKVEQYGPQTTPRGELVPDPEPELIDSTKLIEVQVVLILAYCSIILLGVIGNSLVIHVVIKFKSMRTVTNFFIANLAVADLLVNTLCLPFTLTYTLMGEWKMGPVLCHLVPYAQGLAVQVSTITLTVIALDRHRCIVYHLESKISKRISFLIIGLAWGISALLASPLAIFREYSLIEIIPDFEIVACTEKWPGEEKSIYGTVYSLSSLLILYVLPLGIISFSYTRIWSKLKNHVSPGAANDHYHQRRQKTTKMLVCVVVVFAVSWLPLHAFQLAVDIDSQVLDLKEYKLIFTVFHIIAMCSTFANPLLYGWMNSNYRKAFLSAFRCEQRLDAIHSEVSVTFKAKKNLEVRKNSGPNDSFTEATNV

O=c1cc(COc2cc(Cl)cc(Cl)c2)[nH][nH]1
inhibition (Rattus norvegicus [1]): 10%
inhibition [2]: 1%
inhibition [3]: -1%
inhibition [4]: -9%
inhibition [5]: 0%
inhibition [6]: Active
inhibition [7]: 3%
inhibition (Homo sapiens [8]): -3%
inhibition at 10 µM [9]: -2%
inhibition (Rattus norvegicus [10]): 1%
inhibition [11]: 0%
concentration at 3 h [12]: 342 µM
inhibition (Rattus norvegicus [13]): -4%
IC50 (Cytochrome P450 1A2): > 50 µM
inhibition [14]: -7%
inhibition [15]: 5%
inhibition [16]: -2%
inhibition at 10 µM [17]: -5%
inhibition (Rattus norvegicus [18]): 3%
inhibition [19]: -8%
inhibition [20]: -2%
inhibition [21]: -2%
inhibition [22]: 0%
concentration at 12 h [23]: 248 µM
inhibition [24]: 1%
t1/2 [25]: 36 min
inhibition at 10 µM (hERG): -7%
inhibition [26]: -3%
concentration at 6 h [27]: 347 µM
inhibition [28]: Active
PPB (Plasma): 98%
IC50 (Cytochrome P450 2C19): 20 µM
AUC/dose (Rattus norvegicus [29]): 50 ng·h/mL/mg/kg
inhibition [30]: Active
inhibition [31]: 6%
inhibition (Homo sapiens [32]): 14%
inhibition [33]: 3%
